The target in data set [1] is T1, Transient receptor potential cation channel subfamily V member 1 (Rattus norvegicus, UniProt O35433). In words: Agonist activity at rat TRPV1 receptor expressed in CHO cells assessed as calcium uptake. Type of data set: functional, cell-based.
In data set [2] the target is T1, Transient receptor potential cation channel subfamily V member 1. In words: Displacement of [3H]RTX form rat TRPV1 receptor expressed in CHO/VR1 cell system. In kind it is cell-based.
Data set [3] has as its target Transient receptor potential cation channel subfamily V member 1 (Rattus norvegicus) (UniProt O35433). In words: Activity at rat TRPV1 receptor expressed in CHO cells assessed as changes in intracellular calcium levels at 75 pM by calcium imaging. In kind it is cell-based. On the technique in general: A change in cytosolic calcium serves as a functional read-out for many receptors and channels.

Data set [4] is described as follows: Metabolic stability in Sprague-Dawley rat liver microsomes at 10 ug/mL after 60 mins by HPLC. In kind it is ADME, Microsome. Particulars: read-out: Stability.
Data set [5] in a line: Metabolic stability in Sprague-Dawley rat plasma at 10 ug/mL after 240 mins by HPLC. Type of data set: ADME, cell-free. Particulars: read-out: Stability. In a few lines:
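Compound added to pre-warmed rat plasma to a final 10 μg/mL and incubated 240 min. Stopped with methanol at 0 and 240 min and quantified by LC-MS. Expressed as percent of initial concentration remaining.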

Data set [6] has as its target Transient receptor potential cation channel subfamily V member 1 (Rattus norvegicus) (UniProt O35433). In words: Agonist activity at rat TRPV1 receptor expressed in CHO cells assessed as calcium uptake relative to capsaicin. Type of data set: functional, cell-based.

The source made the active and inactive calls. The calls are words filed in the database; no cut-off is given here.

T1 sequence (O35433 whole entry): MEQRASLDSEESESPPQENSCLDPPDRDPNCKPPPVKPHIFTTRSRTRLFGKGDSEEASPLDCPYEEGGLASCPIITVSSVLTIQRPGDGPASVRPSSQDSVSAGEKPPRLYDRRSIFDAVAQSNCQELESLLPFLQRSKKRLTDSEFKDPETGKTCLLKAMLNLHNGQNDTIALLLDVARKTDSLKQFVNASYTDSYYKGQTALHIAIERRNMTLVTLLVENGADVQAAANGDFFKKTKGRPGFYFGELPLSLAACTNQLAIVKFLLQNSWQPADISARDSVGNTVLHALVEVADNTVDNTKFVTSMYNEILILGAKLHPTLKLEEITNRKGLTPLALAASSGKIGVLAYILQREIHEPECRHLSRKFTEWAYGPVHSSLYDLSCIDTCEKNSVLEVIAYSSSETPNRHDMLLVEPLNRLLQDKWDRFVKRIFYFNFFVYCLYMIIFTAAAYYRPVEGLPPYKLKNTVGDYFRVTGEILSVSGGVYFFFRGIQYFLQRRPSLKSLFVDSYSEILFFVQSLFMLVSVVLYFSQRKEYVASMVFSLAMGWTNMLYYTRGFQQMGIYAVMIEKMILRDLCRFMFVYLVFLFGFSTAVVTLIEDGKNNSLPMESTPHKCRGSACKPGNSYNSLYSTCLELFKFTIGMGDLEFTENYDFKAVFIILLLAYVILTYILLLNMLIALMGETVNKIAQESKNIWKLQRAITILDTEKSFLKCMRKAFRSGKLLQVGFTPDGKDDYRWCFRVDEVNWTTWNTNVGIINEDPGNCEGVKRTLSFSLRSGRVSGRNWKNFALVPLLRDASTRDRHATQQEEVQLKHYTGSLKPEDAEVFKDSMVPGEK
Transient receptor potential cation channel subfamily V member 1 (Rattus norvegicus), sequence (O35433 whole entry): as above

On to `C=C(C)[C@@]12C[C@@H](C)[C@@]34OC(Cc5ccccc5)(O[C@@H]1[C@@H]3C=C(COC(=O)Cc1c(F)cccc1F)C[C@]1(O)C(=O)C(C)=C[C@@H]41)O2`, for which the EC50 (usually the concentration giving half of the maximal effect) in data set [1] was 11.3 nM. For the same compound, the Ki (commonly the dissociation constant of the complex between target and ligand, obtained from inhibition or displacement) in data set [2] is 2.69 nM.

In the case of `C=C(C)[C@@]12C[C@@H](C)[C@@]34OC(Cc5ccccc5)(O[C@@H]1[C@@H]3C=C(CNC(=O)Cc1ccc(NS(C)(=O)=O)cc1)C[C@]1(O)C(=O)C(C)=C[C@@H]41)O2`, in data set [1], the EC50 worked out at 375 nM. Also, the affinity in data set [2] corresponds to a Ki of 320 nM.

Regarding `C=C(C)[C@]12C[C@@H](C)[C@@]34O[C@](Cc5ccccc5)(O[C@@H]1[C@@H]3C=C(COC(=O)Cc1ccc(O)c(OC)c1)C[C@]1(O)C(=O)C(C)=C[C@@H]41)O2` [RESINIFERATOXIN], in data set [1], the EC50 is 0.27 nM. In data set [3], the result was Active. For the same compound, the remaining at 1 h, 10 ug/mL in data set [4] turned out to be 57.6%. Besides, the remaining at 4 h, 10 ug/mL in data set [5] was determined as 71.7%. The same compound returned a Ki in data set [2] of 0.0426 nM.

For the compound `C=C(C)[C@@]12C[C@@H](C)[C@@]34OC(Cc5ccccc5)(O[C@@H]1[C@@H]3C=C(COC(=O)Cc1ccc(NS(C)(=O)=O)cc1)C[C@]1(O)C(=O)C(C)=C[C@@H]41)O2`, the EC50 in data set [1] was 1.78 nM. The Ki in data set [2] is 6.81 nM.

As for `C=C(C)[C@@]12C[C@@H](C)[C@@]34OC(Cc5ccccc5)(O[C@@H]1[C@@H]3C=C(COC(=O)Cc1ccc(NS(C)(=O)=O)c(OC)c1)C[C@]1(O)C(=O)C(C)=C[C@@H]41)O2`, in data set [1], the EC50 worked out at 0.106 nM. Moreover, the remaining at 1 h, 10 ug/mL in data set [4] was found to be 81.4%. In addition, in data set [5], the remaining at 4 h, 10 ug/mL was 90.8%. The Ki in data set [2] was determined as 0.228 nM.

As to `C=C(C)[C@@]12C[C@@H](C)[C@@]34OC(Cc5ccccc5)(O[C@@H]1[C@@H]3C=C(COC(=O)Cc1ccc(NS(C)(=O)=O)c(F)c1)C[C@]1(O)C(=O)C(C)=C[C@@H]41)O2`, in data set [1], the concentration giving a half-maximal response (EC50) stood at 2.45 nM. The Ki in data set [2] was found to be 0.84 nM.

With `C=C(C)[C@@]12C[C@@H](C)[C@@]34OC(Cc5ccccc5)(O[C@@H]1[C@@H]3C=C(COC(=O)Cc1cc(F)cc(F)c1)C[C@]1(O)C(=O)C(C)=C[C@@H]41)O2`, the EC50 in data set [1] was 59 nM. Also, in data set [2], the affinity corresponds to a Ki of 8.3 nM.

In the case of `C=C(C)[C@@]12C[C@@H](C)[C@@]34OC(Cc5ccccc5)(O[C@@H]1[C@@H]3C=C(COC(=O)Cc1ccc(F)cc1)C[C@]1(O)C(=O)C(C)=C[C@@H]41)O2`, the EC50 in data set [1] came out at 3.88 nM. In addition, the Ki in data set [2] was 3.1 nM.

On to `C=C(C)[C@@]12C[C@@H](C)[C@@]34OC(Cc5ccccc5)(O[C@@H]1[C@@H]3C=C(COC(=O)Cc1cc(F)ccc1F)C[C@]1(O)C(=O)C(C)=C[C@@H]41)O2`, for which the EC50 in data set [1] is 4.21 nM. This compound returned a Ki in data set [2] of 0.4 nM.

`C=C(C)[C@@]12C[C@@H](C)[C@@]34OC(Cc5ccccc5)(O[C@@H]1[C@@H]3C=C(COC(=O)Cc1ccccc1F)C[C@]1(O)C(=O)C(C)=C[C@@H]41)O2`: in data set [1], the EC50 came to 4.65 nM.

With `C=C(C)[C@@]12C[C@@H](C)[C@@]34OC(Cc5ccccc5)(O[C@@H]1[C@@H]3C=C(COC(=O)Cc1cccc(F)c1)C[C@]1(O)C(=O)C(C)=C[C@@H]41)O2`, the EC50 in data set [1] was 1.92 nM. In data set [2], this compound had a Ki of 2.4 nM.

As to `C=C(C)[C@@]12C[C@@H](C)[C@@]34OC(Cc5ccccc5)(O[C@@H]1[C@@H]3C=C(COC(=O)Cc1cccc(F)c1F)C[C@]1(O)C(=O)C(C)=C[C@@H]41)O2`, the EC50 in data set [1] was determined as 9.1 nM. Moreover, the Ki in data set [2] worked out at 3.53 nM.

With `C=C(C)[C@@]12C[C@@H](C)[C@@]34OC(Cc5ccccc5)(O[C@@H]1[C@@H]3C=C(COC(=O)Cc1ccc(F)c(F)c1)C[C@]1(O)C(=O)C(C)=C[C@@H]41)O2`, the EC50 in data set [1] came out at 5.5 nM. This compound also returned an inhibition constant Ki in data set [2] of 0.98 nM.

In the case of `C=C(C)[C@@]12C[C@@H](C)[C@@]34OC(Cc5ccccc5)(O[C@@H]1[C@@H]3C=C(COC(=O)Cc1ccc(F)cc1F)C[C@]1(O)C(=O)C(C)=C[C@@H]41)O2`, in data set [1], the concentration giving a half-maximal response (EC50) amounted to 1.8 nM. In addition, the remaining at 1 h, 10 ug/mL in data set [4] amounted to 57.9%. The remaining at 4 h, 10 ug/mL in data set [5] is 88.3%. The Ki in data set [2] stood at 0.89 nM.

Turning to `C=C(C)[C@@]12C[C@@H](C)[C@@]34OC(Cc5ccccc5)(O[C@@H]1[C@@H]3C=C(COC(=O)Cc1c(F)c(F)c(F)c(F)c1F)C[C@]1(O)C(=O)C(C)=C[C@@H]41)O2`, the Activity in data set [6] turned out to be 23%. The compound further gave a Ki in data set [2] of 135 nM.

(Values after ChEMBL document CHEMBL1140894, “Non-vanillyl resiniferatoxin analogues as potent and metabolically stable transient receptor potential vanilloid 1 agonists” (Bioorg Med Chem, 2009).)
